Hits are enriched below; roughly 4.2% of the tested compounds scored in any of these assays.
Rad51 HR inh: blocks human Rad51 in homologous recombination | AID 1385 | hRad51 DNA strand exchange, fluorescence dequenching | Q06609 | inhibition, % at 10 µM | 200,000 compounds, 0.085% hits;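 active = inhibition above 40% at the single screening dose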;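 note: 0% = DMSO control wells and 100% = blanks with heterologous ssDNA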
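material = hRad51 filaments on single-stranded DNA | timing = filaments 15 min 37 °C, then compound 30 min | signal = FRET fluorescence dequenching, excitation 485 nm, emission 520 nm | benchmarks = control wells and blank wells on each plate | evaluation = percent inhibition relative to plate controls and blanks | compound = 10 µM final, single point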
KCC2 mod: modulates chloride dependent transport by human KCC2; B-score of Tl+ flux slope (higher = more flux/activation; lower = inhibition) at 10 µM; 190,000 compounds, 2.2% hits; KCC2 cells, thallium flux FluoZin-2 fluorescence; Q9H2X9;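 active = thallium flux slope and its plate-corrected score both differing from the plate sample mean at a set confidence after two filtering rounds, in either direction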;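 note: slope of fluorescence scaled to starting intensity during 10 to 20 s after thallium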
Target sequence (Q9H2X9 whole entry, looked up): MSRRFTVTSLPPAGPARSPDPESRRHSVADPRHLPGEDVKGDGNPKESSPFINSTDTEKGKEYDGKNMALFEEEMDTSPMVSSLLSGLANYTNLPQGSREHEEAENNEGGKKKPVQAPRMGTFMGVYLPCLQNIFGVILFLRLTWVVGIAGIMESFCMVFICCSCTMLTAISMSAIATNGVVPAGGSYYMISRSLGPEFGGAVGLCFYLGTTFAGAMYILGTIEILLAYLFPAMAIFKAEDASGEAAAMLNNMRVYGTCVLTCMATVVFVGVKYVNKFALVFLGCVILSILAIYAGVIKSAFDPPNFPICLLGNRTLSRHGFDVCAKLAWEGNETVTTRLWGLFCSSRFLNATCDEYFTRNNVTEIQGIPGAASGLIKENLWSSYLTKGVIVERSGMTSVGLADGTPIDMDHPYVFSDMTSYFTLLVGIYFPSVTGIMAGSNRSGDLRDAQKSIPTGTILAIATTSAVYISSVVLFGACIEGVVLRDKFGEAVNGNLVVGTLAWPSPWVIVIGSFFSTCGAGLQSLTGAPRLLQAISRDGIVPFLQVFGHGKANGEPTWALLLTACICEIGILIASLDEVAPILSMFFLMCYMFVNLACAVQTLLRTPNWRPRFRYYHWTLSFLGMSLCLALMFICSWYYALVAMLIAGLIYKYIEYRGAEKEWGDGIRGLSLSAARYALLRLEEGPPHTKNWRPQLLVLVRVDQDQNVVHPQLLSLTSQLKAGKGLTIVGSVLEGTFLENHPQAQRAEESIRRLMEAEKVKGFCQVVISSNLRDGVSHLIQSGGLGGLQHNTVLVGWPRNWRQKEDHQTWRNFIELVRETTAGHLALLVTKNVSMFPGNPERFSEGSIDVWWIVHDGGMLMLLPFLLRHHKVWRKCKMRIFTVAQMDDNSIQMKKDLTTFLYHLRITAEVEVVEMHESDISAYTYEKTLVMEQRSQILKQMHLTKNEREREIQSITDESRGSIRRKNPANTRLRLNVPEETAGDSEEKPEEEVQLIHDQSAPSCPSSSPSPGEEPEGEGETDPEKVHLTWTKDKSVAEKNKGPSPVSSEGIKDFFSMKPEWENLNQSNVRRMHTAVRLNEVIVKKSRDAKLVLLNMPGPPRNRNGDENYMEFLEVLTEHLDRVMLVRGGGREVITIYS
SKKanGAS inh: blocks kanamycin growth of S. pyogenes SKKanGAS strain | BacTiter-Glo, 6 h | 300,000 compounds, 1.3% hits | inhibition, % at 7.5 µM;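 active = mean replicate score, as percent of positive control median, at least 50; inconclusive = mean below 50 but one replicate at or above 50; inactive = mean and every replicate below 50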;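 note: strain carries kanamycin resistance gene driven by streptokinase promoter and grows in 40 µg/ml kanamycin; loss of luminescence reflects streptokinase promoter inhibition or plain growth inhibition; 0% = median of DMSO wells and 100% = positive control at its reference dose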
WT yeast gro inh: growth inhibition of WT yeast, mitochondrial fusion screen; mitochondrial fusion phenotypic screen, WT strain; inhibition, % at 10 µM; 190,000 compounds, 2.1% hits; AID 1362; in the data active = inhibition above about 58%; tested in S. cerevisiae
Autophagy mod: autophagy modulation, high-content screen; 190,000 compounds, 0.98% hits; MEF GFP-LC3 puncta imaging; test concentration mostly 10 µM; calls only at 10 µM (by protocol);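 active = percentage of spot-positive cells more than 3 SD above its plate mean, without a fluorescence outlier flag or 80% toxicity; inconclusive = no clear call, values can overlap the other calls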;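 note: spot-positive cell cutoff set from DMSO-treated cells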
Insulin prom up: MIN6 insulin promoter up-regulation; MIN6 insulin promoter-GFP reporter, high-content imaging; stronger effect = higher value; z-score at 5 µM; 190,000 compounds, 0.3% hits;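 active = z-score above 3 at 5 µM with at least 500 cells counted in the well; inconclusive = wells under 500 cells, flagged as cytotoxic or low count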
The depositor's hits bear a star; i = inactive; ? = inconclusive; . = no result given; + = active, no number.

SMILES | Rad51 HR inh | KCC2 mod | SKKanGAS inh | WT yeast gro inh | Autophagy mod | Insulin prom up
COc1ccc(C(C)=O)cc1Cn1c(=O)cc(C)[nH]c1=O | . | . | 1 | . | . | .
O=C(O)C[C@H]1c2cc(C(F)(F)F)ccc2S(=O)(=O)N1C1CCCCC1 | -1 | . | 2 | . | . | .
O=C(CNC(=O)/C(=C\c1ccccc1)NC(=O)c1ccc(Br)cc1)OCc1ccccc1 | -7 | -5.6* | -2 | 11 | i | 0.24
CCCCc1cc(=O)oc2cc(OCC(=O)Nc3ccccn3)ccc12 | . | . | -11 | . | . | .
O=C(NC(c1ccccc1)c1cc(Cl)c2cccnc2c1O)c1cccnc1 (stereo not drawn) | 6 | -0.044 | 94* | -12 | i | -1.5
Cc1cc(=O)oc2cc(OCC(=O)N3CCN(C(=O)C4COc5ccccc5O4)CC3)ccc12 (stereo not drawn) | . | . | 78* | . | . | .
O=C(NCC(c1ccco1)N1CCN(c2ccccc2F)CC1)c1ccc2c(c1)OCO2 (stereo not drawn) | . | . | 11 | . | . | .
S=C1NC(c2cccs2)=CC(c2ccc(Br)cc2)N1 (stereo not drawn) | 6 | 0.11 | 2 | 72* | i | 0.52
Cc1cc(C(=O)Nc2ccccc2C(F)(F)F)no1 | 1 | 0.83 | -5 | -2 | i | 0.67
O=C1NC[C@H](Cc2ccccc2)N(CC2CCCCC2)C1=O | -6 | 0.12 | 0 | . | . | -1
CCC1COCCS(=O)(=O)N1Cc1cccc(C(F)(F)F)c1 (stereo not drawn) | . | . | -3 | . | . | .
CCCOc1ccc(C2C(C(=O)c3ccco3)=C(O)C(=O)N2CCN2CCOCC2)cc1OC (stereo not drawn) | . | . | 0 | 58* | i | 0.09
COC(=O)/C=C1\N/C(=N\c2nc(C)cc(C)n2)N(c2ccc(C)c(C)c2)C1=O | -7 | -0.4 | -3 | -4 | i | -0.05
CCC(C)NC(=O)Nc1ccc(Br)cc1 (stereo not drawn) | 6 | 0.37 | -12 | 4 | i | -0.22
CN1CCN(CCCNC(=O)c2cc3c(-c4ccc(Cl)cc4)nn(C)c3s2)CC1 | 3 | . | -1 | 13 | + | -1.3
COc1cc(C2Nc3c(F)cccc3C3C=CCC32)cc(Br)c1OC (stereo not drawn) | -8 | -0.02 | 21 | 12 | i | -0.05
Cc1[nH]c2ccccc2c1C(=O)COC(=O)c1ccc2c(=O)n3c(nc2c1)CCC3 | . | -0.39 | 93* | 1 | i | 0.41
O=C(Nc1nnc(C2=COCCO2)o1)c1ccc([N+](=O)[O-])cc1 | . | . | -3 | . | . | .
COC(=O)COc1ccc(C)cc1-n1nc2ccccc2n1 | 0 | . | 1 | 74* | i | 0.18
Cn1cnnc1SCc1ccc(C(=O)N=Nc2c(O)n(Cc3ccc(Cl)cc3)c3ccccc23)cc1 | -1 | -0.63 | 57* | 4 | i | -0.66
COc1ccc(N=c2oc3ccccc3cc2C(=O)Nc2ccccn2)cc1OC | 3 | -0.32 | 0 | -11 | + | 0.03
Cc1cccc(NC(=S)NC(=O)/C=C/c2ccco2)c1 | . | -0.12 | 3 | 31 | + | 1.2
CCOC(=O)c1c(NC(=O)CSc2nnc(-c3ccc(C)cc3)o2)sc(C(C)=O)c1C | -6 | -0.78 | . | 11 | i | .
Cc1ccc(N=Nc2ccc3ccccc3c2O)cc1 | . | . | 7 | . | . | .
Nc1nnc(Cc2ccccc2F)s1 | -34 | 1.4 | -2 | 7 | + | -0.34
SMILES | Rad51 HR inh | KCC2 mod | SKKanGAS inh | WT yeast gro inh | Autophagy mod | Insulin prom up
Cc1occc1C(=O)NNC(=O)c1cccc(F)c1 | 2 | -0.83 | -11 | -15 | i | -1
COc1ccc(CNC(=O)C2CC(c3ccc(OC)cc3)=NO2)cc1 (stereo not drawn) | -1 | -0.24 | -6 | 2 | i | -0.53
COc1ccc(-c2ncncc2-c2csc(C)n2)c(O)c1 | -6 | 1.1 | -1 | 6 | + | 0.24
Cc1ccc(S(=O)(=O)Nc2ccc(C(OC(=O)c3ccccc3[N+](=O)[O-])(C(F)(F)F)C(F)(F)F)cc2)cc1 | 7 | 0.063 | 42 | 86* | i | -0.34
Cc1ccc(NC(=O)CCl)c(C)c1 | 1 | 0.25 | -1 | 1 | i | 3.5*
C=CCNCCCCOc1ccc(OCc2ccccc2)cc1 | . | -0.4 | 10 | 16 | + | -0.45
COc1ccccc1C(=O)N/C(=C\c1ccc(Br)cc1)C(=O)N1CCCC1 | 2 | -2.1 | 9 | . | . | -1.4
COc1ccc(N(CC(=O)NC2CCCC2)C(=O)Cn2nnc(-c3ccc(OC)c(OC)c3)n2)c(OC)c1 | . | . | -6 | . | . | .
CC(C)(C)c1cc[n+](C2=C([O-])c3ccccc3C(=O)/C2=N\S(=O)(=O)c2ccccc2)cc1 | 18 | 2.3 | 86* | . | . | -0.22
CC(=O)c1c(C)[nH]c(C(=O)Nc2nc(-c3ccc(Cl)cc3)cs2)c1C | -9 | -2.6 | 43 | 86* | i | -0.16
S=c1[nH]cnc2sc(Nc3ccccc3)nc12 | 0 | -0.15 | 11 | . | . | -0.56
Cc1nn(-c2ccc(F)cc2)c(Cl)c1/C=N/NC(=O)c1cccs1 | 9 | -0.49 | -1 | 5 | i | -0.98
CC1CCN(c2ccccc2NC(=S)NC(=O)c2cccs2)CC1 | -6 | 9.5* | 87* | 58 | i | -0.48
Cc1ccc(NNC(=O)C(=O)N2CCCCC2)cc1 | 1 | -0.022 | 6 | 64* | i | .
CCCSCCCNC(=O)CN1C(=O)COc2ccc(S(=O)(=O)N3CCCC3)cc21 | . | . | -4 | . | . | .
Cc1cccc(Nc2nc(-c3cccs3)cs2)n1 | 0 | -0.76 | 7 | 72* | i | .
O=C(CSc1ncn(-c2ccccc2)n1)c1cccs1 | 68* | -0.3 | 0 | -21 | i | 1.6
CCOc1c(Cl)cc(CNCC(O)c2ccccc2)cc1OC (stereo not drawn) | -19 | 0.36 | -8 | 6 | + | 0.07
CC(C)C(=O)N1CCC(CN=Cc2c(O)n(C3CCCCC3)c(=O)n(C3CCCCC3)c2=O)CC1 | 4 | . | . | 77* | i | -0.26
S=C(N/N=C1\CCc2ccccc21)NC1CCCCC1 | 4 | 3.3 | ? | 70* | i | -0.43
O=C(N/N=C/c1sc2ccccc2c1O)c1cccc2ccccc12 | -137 | 2.7 | 91* | 8 | i | -0.39
CON/C=N/C(=S)Nc1ncc(C(F)(F)F)cc1Cl | 8 | 75* | -5 | 12 | i | -0.19
CCOC(=O)c1cc(-c2ccccc2)sc1NC(=O)C(C)(C)C | 2 | 1.2 | 4 | -5 | i | -0.01
COc1ccc(N=c2oc3c(OC)cccc3cc2C(=O)NCc2ccco2)cc1OC | -13 | -1.3 | . | -37 | + | -0.76
Cc1ccc(S(=O)(=O)c2cccc(S(=O)(=O)N3CCCC3)c2)cc1S(=O)(=O)N1CCCC1 | 4 | -2.7 | 2 | 6 | i | 3*
CC(C)CNC(=S)NC(=O)c1ccccc1Cl | 9 | 50* | -2 | 10 | i | .
CCOC(=O)c1c(-c2ccc(C)s2)csc1NC(=O)c1cccs1 | -12 | -0.082 | 4 | -1 | i | .
O=S(=O)(c1ccccc1)c1nc(-c2ccc(F)cc2)oc1N1CCOCC1 | . | . | -3 | . | . | .

From PubChem
